We go through four molecules from article PMC10246574 (International Journal of Nanomedicine, 2023).

For data set [1], the system named is chorio-allantoic membrane of fertilized hen's eggs. Kind of data set: Hen's egg chorio-allantoic membrane. To be noted: for irritation score (IS): 30 µL applied, observed 300 s; for irritation category: from IS. A digest of the protocol:
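Fertilized hen's eggs (7–10 days) incubated at 37.5 ± 0.5 °C and 62.5 ± 7.5% humidity with rotation. Shell over the air cell opened, membrane moistened with saline and removed. 30 µL sample applied to the CAM. First hemorrhage, vascular lysis and coagulation timed over 300 s; IS = [(301−h)×5]/300 + [(301−l)×7]/300 + [(301−c)×9]/300. CAM also imaged at 0, 5 and 60 min. Controls: 1% w/v SLS and normal saline.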

The subject of the next data set is human skin. To be noted: daily application under occlusive patch, human volunteers; cited from earlier work.
Data set [2] can be described thus: Cytotoxicity by MTT assay in HaCaT cells. It counts as cell-based. To be noted: human, HaCaT cells (immortalized epidermal keratinocytes). In outline:
(§1)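 Thawed cells grown in DMEM with 10% v/v fetal calf serum, 1 mM L-glutamine, penicillin and streptomycin at 37 °C, 5% CO2. Seeded at 3 × 10^5 (HaCaT) or 3.5 × 10^5 (Hs68) cells/well for 24 h. Treated with oil at 0–100 µg/mL for 48 h. MTT (5 mg/mL solution) added for 4 h; formazan dissolved in DMSO; A578 and A630.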
(Formazan colour is commonly taken as a measure of viable cells.)

Data set [3] is described as follows: Cytotoxicity by MTT assay in Hs68 cells. It counts as cell-based. To be noted: human, Hs68 cells (foreskin fibroblasts). A digest of the protocol: as §1
For a further data set, the system named is rabbit skin. To be noted: rabbits, ref Acid (1987) [48], cited from earlier work.

≈ marks a conversion by molar mass, not a printed value. Where only a bound is given, the exact number is not on record here.

With `CCCCCCCC/C=C\CCCCCCCC(=O)O` [oleic acid], in data set [1], the “irritation score (IS)” value was determined as 0.0 ± 0.0 and the irritation category result is on record as “no irritant effect”. For the same molecule, the “irritation of human skin” value with human skin was “not found to be irritating”. For the same molecule, in data set [2], the concentration for an effect of 20% (IC20) – broadly, the concentration at which the effect reaches the 20% level – at 48 h was 100 µg/mL (≈ 354 µM) and the viability – broadly, the share of living cells, or the viability signal relative to a control – at 48 h, 100 µg/mL is 82.2 ± 6.1%. In data set [3], this molecule gave an IC20 at 48 h of over 100 µg/mL and a viability at 48 h, 100 µg/mL of over 90%. For the same molecule, the “primary irritation index (PII)” value with rabbit skin (single insult occlusive patch test) is recorded as 0.5. Besides, the erythema result in the data set on rabbit skin (oleic acid after 24 h, palmitic acid after 2–24 h) was “moderate erythema”.
With `CCCCCCCCCCCCCCCC(=O)O` [palmitic acid], in data set [1], the “irritation score (IS)” value is on record as 0.0 ± 0.0 and the irritation category result is listed as “no irritant effect”. Further, in data set [1] (60 min), the “irritation signs on CAM after 60 min of exposure” value is “vascular lysis was detected”. Further, in the data set with human skin, the “irritation of human skin” value is recorded as “not found to be irritating”. Further, in data set [2], the 20% effect concentration (IC20) at 48 h is 100 µg/mL (≈ 390 µM) and the viability at 48 h, 100 µg/mL came out at 75.9 ± 3.5%. Besides, in data set [3], the IC20 at 48 h was over 100 µg/mL and the viability at 48 h, 100 µg/mL is over 90%.
For `CCCCC/C=C\C/C=C\CCCCCCCC(=O)O` [linoleic acid], in data set [1], the “irritation score (IS)” value is reported as 0.0 ± 0.0 and the irritation category entry was “no irritant effect”. The “irritation of human skin” value in the data set on human skin is “found to produce irritation”. In data set [2], this molecule yielded an IC20 at 48 h of 100 µg/mL (≈ 357 µM) and a viability at 48 h, 100 µg/mL of 73.8 ± 5.8%. Also, in data set [3], the IC20 at 48 h is over 100 µg/mL and the viability at 48 h, 100 µg/mL is over 90%.
As for `CCCCCCCCCCCCOS(=O)(=O)[O-].[Na+]` [SLS, sodium lauryl sulphate], in data set [1], the “irritation score (IS)” value is reported as 12.5 ± 0.3 and the irritation category entry was “severe irritation”.
